# Published values from different studies.
# Lines come from different studies, so protocols differ.
Structure (SMILES),organism,assay,test system,setting,quantity,result
C[C@@]1(O)[C@H](O)[C@@H](CO)O[C@H]1n1ccc(N)nc1=O,Hepatitis C virus,"viral replication, inhibitor",Huh-7,replicon,EC50,1800 nM
CC(=O)OC[C@@]1(C)[C@H]2CC[C@@H]3CN(Cc4cccs4)[C@@H](C4=CCOC4=O)C[C@H]3[C@]2(C)CC[C@H]1OC(C)=O,unidentified human coronavirus,cytopathic effect,MRC5,"25 µM, 72 h",inhibition,31.2%
CCOC(=O)C=c1[nH]c(=O)c(=Cc2cn(-c3ccccc3)nc2-c2ccccc2)s1,Acinetobacter baumannii,"microbial growth, well diffusion",,100000 µg/mL,inhibition zone,12 mm
Nc1nc2c(ncn2[C@@H]2O[C@H](CO)[C@@H](F)[C@@H]2F)c(=O)[nH]1,Hepatitis C virus,"viral replication, inhibitor",Huh-7,replicon,EC50,> 10000 nM
CC(C)Oc1c(NC(=O)c2ccc(NC(=O)[C@H](CC(N)=O)NC(=O)c3ccc(NC(=O)c4ccc(C#N)cn4)cc3)cc2)ccc(C(=O)Nc2ccc(C(=O)O)cc2)c1O,Proteus mirabilis,microbial growth,DSM4479,,MIC,4 µg/mL
OC[C@H]1O[C@@H](n2cnc3c(NCc4ccccc4)nc(Cl)nc32)[C@@H](F)[C@@H]1F,Hepatitis C virus,"viral replication, inhibitor",Huh-7,replicon,EC50,2900 nM
COC(=O)N[C@H](C(=O)N1CCC[C@H]1C(=O)Nc1cccc(C#CC#Cc2cccc(NC(=O)[C@@H]3CCCN3C(=O)[C@@H](NC(=O)OC)C(C)C)c2)c1)C(C)C,Hepatitis C virus,"viral replication, inhibitor, luciferase",GETYPE4A,replicon,EC50,6.11 nM
NC(=O)c1ncn([C@@H]2O[C@H](CO)[C@@H](O)[C@H]2O)n1,Enterovirus B,cytopathic effect,"Vero, B3 CVB3",,IC50,1580 µM
CCOC(=O)c1c(N)csc1-c1cn(-c2ccccc2)nc1-c1ccc(C)cc1,Acinetobacter baumannii,"microbial growth, well diffusion",,100000 µg/mL,inhibition zone,29 mm
CC1(C)OC[C@@]2(C)[C@H]3CC[C@@H]4CN(Cc5ccc(O)cc5)[C@@H](C5=CCOC5=O)C[C@H]4[C@]3(C)CC[C@H]2O1,unidentified human coronavirus,cytopathic effect,MRC5,"25 µM, 72 h",inhibition,58.1%
CCCCCCC/C=C/C(=O)N1C(=O)/C(=C(\O)C2CCNCC2)C(=O)C1CC(C)C (stereo not shown),Proteus mirabilis,microbial growth,ATCC25933,,MIC,200 µg/mL
CC(=O)OC[C@@]1(C)[C@H]2CC[C@@H]3CN(Cc4ccc(O)cc4)[C@@H](C4=CCOC4=O)C[C@H]3[C@]2(C)CC[C@H]1OC(C)=O,unidentified human coronavirus,cytopathic effect,MRC5,"25 µM, 72 h",inhibition,50.4%
N#CC(=Cc1ccccc1O)C1=NC(=O)C(=Cc2cn(-c3ccccc3)nc2-c2ccccc2)S1,Acinetobacter baumannii,"microbial growth, well diffusion",,100000 µg/mL,inhibition zone,25 mm
C[C@]1(CO)[C@H]2CC[C@@H]3CN(Cc4ccccc4)[C@@H](C4=CCOC4=O)C[C@H]3[C@]2(C)CC[C@H]1O,unidentified human coronavirus,cytopathic effect,MRC5,"25 µM, 72 h",inhibition,34.9%
O=C(Nc1ccccc1-c1ccc(F)c(F)c1)c1nccnc1C(F)(F)F,Colletotrichum orbiculare,microbial growth,,,EC50,> 100 µg/mL
CCCCC(=O)N1C(=O)/C(=C(/C)O)C(=O)C1CC(C)C (stereo not shown),Proteus mirabilis,microbial growth,ATCC25933,,MIC,> 200 µg/mL
COC(=O)N[C@@H](CC(C)C)C(=O)N1CCC[C@H]1C(=O)Nc1cccc(C#CC#Cc2cccc(NC(=O)[C@@H]3CCCN3C(=O)[C@H](CC(C)C)NC(=O)OC)c2)c1,Hepatitis C virus,"viral replication, inhibitor, luciferase","Huh-5-2, GETYPE1B","72 h, replicon",EC50,> 20000 nM
Cc1ccc(S(=O)(=O)Nc2ncc(-c3nc4ccccc4s3)c(N)n2)cc1,Enterovirus B,plaque formation,"BGM, B4",,IC50,110 µg/mL
Nc1nc(N)c2ncn([C@H]3O[C@H](CO)[C@@H](F)[C@@H]3F)c2n1,Hepatitis C virus,"viral replication, inhibitor",Huh-7,replicon,EC90,> 10 µM
COC(=O)N[C@H](C(=O)N1CCC[C@H]1c1ncc(-c2ccc(-c3ccc(-c4cnc([C@@H]5CCCN5C(=O)[C@@H](NC(=O)OC)C(C)C)[nH]4)cc3)cc2)[nH]1)C(C)C,Hepatitis C virus,"viral replication, inhibitor","HeLa, GETYPE2A",replicon,EC50,0.0037 nM
O=C(CNc1nc(NS(=O)(=O)c2ccccc2)ncc1-c1nc2ccccc2s1)c1ccc(Br)cc1,Enterovirus B,plaque formation,"BGM, B4",,IC50,84 µg/mL
CCCCCCC/C=C/C(=O)N1C(=O)/C(=C(/C)O)C(=O)C1CO (stereo not shown),Proteus mirabilis,microbial growth,ATCC25933,,MIC,> 200 µg/mL
CCOC(=O)N[C@H](C(=O)N1CCC[C@H]1C(=O)Nc1cccc(C#CC#Cc2cccc(NC(=O)[C@@H]3CCCN3C(=O)[C@@H](NC(=O)OCC)[C@@H](C)CC)c2)c1)[C@H](C)CC,Hepatitis C virus,"viral replication, inhibitor, luciferase","Huh-5-2, GETYPE1B","72 h, replicon",EC50,392 nM
CC1(C)OC[C@@]2(C)[C@H]3CC[C@@H]4CN(Cc5ccc(F)c(Cl)c5)[C@@H](C5=CCOC5=O)C[C@H]4[C@]3(C)CC[C@H]2O1,unidentified human coronavirus,cytopathic effect,MRC5,"25 µM, 72 h",inhibition,51.6%
CCOC(=O)N[C@H](C(=O)N1CCC[C@@H]1C(=O)Nc1ccc(C#CC#Cc2ccc(NC(=O)[C@H]3CCCN3C(=O)[C@@H](NC(=O)OCC)C(C)C)cc2)cc1)C(C)C,Hepatitis C virus,"viral replication, inhibitor, luciferase","Huh-5-2, GETYPE1B","72 h, replicon",EC50,> 10000 nM
CCCCN1C[C@H]2CC[C@@H]3[C@](C)(COC(C)=O)[C@H](OC(C)=O)CC[C@@]3(C)[C@@H]2C[C@@H]1C1=CCOC1=O,unidentified human coronavirus,cytopathic effect,MRC5,"25 µM, 72 h",inhibition,54.7%
CCOC(=O)N[C@@H](CC(C)C)C(=O)N1CCC[C@H]1C(=O)Nc1cccc(C#CC#Cc2cccc(NC(=O)[C@@H]3CCCN3C(=O)[C@H](CC(C)C)NC(=O)OCC)c2)c1,Hepatitis C virus,"viral replication, inhibitor, luciferase",GETYPE4A,replicon,EC50,40.9 nM
CN(C)c1ccc(O)c2c1C[C@H]1C[C@H]3[C@H](N(C)C)C(O)=C(C(N)=O)C(=O)[C@@]3(O)C(O)=C1C2=O,Acinetobacter baumannii,"microbial growth, broth dilution",ATCC19606,,MIC,0.063 µg/mL
CCOC(=O)N[C@@H](C(=O)N1CCC[C@H]1C(=O)Nc1cccc(C#CC#Cc2cccc(NC(=O)[C@@H]3CCCN3C(=O)[C@H](NC(=O)OCC)C(C)C)c2)c1)C(C)C,Hepatitis C virus,"viral replication, inhibitor, luciferase","Huh-5-2, GETYPE1B","72 h, replicon",EC50,70 nM
C=C1CC[C@@H]2[C@](C)(CO)[C@H](O)CC[C@@]2(C)[C@@H]1C/C=C1/C(=O)OC[C@H]1O,unidentified human coronavirus,cytopathic effect,MRC5,"25 µM, 72 h",inhibition,58.4%
CCOC(=O)N[C@H](CC(C)C)C(=O)N1CCC[C@@H]1C(=O)Nc1ccc(C#CC#Cc2ccc(NC(=O)[C@H]3CCCN3C(=O)[C@@H](CC(C)C)NC(=O)OCC)cc2)cc1,Hepatitis C virus,"viral replication, inhibitor, luciferase","Huh-5-2, GETYPE1B","72 h, replicon",EC50,> 10000 nM
O=C(OC[C@H]1O[C@H](n2cnc3c(Cl)nc(Cl)nc32)[C@@H](F)[C@@H]1F)c1ccccc1,Hepatitis C virus,"viral replication, inhibitor",Huh-7,replicon,EC50,< 10000 nM
CC(=O)OC[C@@]1(C)[C@H]2CC[C@@H]3CN(CCC(C)C)[C@@H](C4=CCOC4=O)C[C@H]3[C@]2(C)CC[C@H]1OC(C)=O,unidentified human coronavirus,cytopathic effect,MRC5,"25 µM, 72 h",inhibition,105%
COC(=O)N[C@H](C(=O)N1CCC[C@H]1c1nc(-c2ccc(-c3ccc(-c4c[nH]c([C@@H]5CCCN5C(=O)[C@@H](NC(=O)OC)C(C)C)n4)cc3)cc2)c[nH]1)C(C)C,Hepatitis C virus,"viral replication, inhibitor, luciferase","Huh-5-2, GETYPE1B","72 h, replicon",EC50,0.0266 nM
